Experimental findings from ChEMBL document CHEMBL4014345, “Development of Selective Clk1 and -4 Inhibitors for Cellular Depletion of Cancer-Relevant Proteins” (J Med Chem, 2017) are described below.

Data set [1] deals with T1, Dual specificity protein kinase CLK1 (Homo sapiens, UniProt P49759). As to the kind of experiment: Inhibition of recombinant human GST-tagged Clk1 expressed in Escherichia coli at 100 nM using RS repeat substrate peptide after 15 mins in presence of [gamma-32]-ATP.
Target sequence in this assay (P49759 whole entry, looked up): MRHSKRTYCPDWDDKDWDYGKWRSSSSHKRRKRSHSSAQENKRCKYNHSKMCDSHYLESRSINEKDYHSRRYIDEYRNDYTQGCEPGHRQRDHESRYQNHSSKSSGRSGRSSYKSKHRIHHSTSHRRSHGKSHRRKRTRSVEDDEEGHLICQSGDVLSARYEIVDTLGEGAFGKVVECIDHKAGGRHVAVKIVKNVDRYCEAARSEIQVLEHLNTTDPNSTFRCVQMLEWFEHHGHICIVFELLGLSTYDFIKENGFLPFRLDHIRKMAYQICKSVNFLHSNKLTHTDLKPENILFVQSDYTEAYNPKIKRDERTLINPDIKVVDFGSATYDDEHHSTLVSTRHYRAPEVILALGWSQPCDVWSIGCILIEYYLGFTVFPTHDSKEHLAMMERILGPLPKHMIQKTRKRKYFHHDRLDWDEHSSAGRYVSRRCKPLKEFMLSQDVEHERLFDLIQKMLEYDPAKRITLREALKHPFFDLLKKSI
The target of data set [2] is T1, Dual specificity protein kinase CLK1. Nature of the data set: Inhibition of recombinant human GST-tagged Clk1 expressed in Escherichia coli using RS repeat substrate peptide after 15 mins in presence of [gamma-32]-ATP.
Target sequence in this assay (P49759 whole entry): as the sequence (P49759 whole entry, looked up) above
The next data set concerns T47D. As to the kind of experiment: Cytotoxicity against human T47D cells assessed as growth inhibition after 5 days by MTT assay. It counts as functional. The conditions noted are these: 120 h. The method, boiled down:
(§1)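 They were seeded at 5000 cells per well onto compound or DMSO (0.2% final). Plates were kept 5 days at 37 °C in 5% CO2 with no medium change, then read by MTT.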
For orientation: Tetrazolium assays rely on reduction of a dye to a coloured formazan, in cell work by metabolically active cells.

For the next data set, the system named is T-24. As to the kind of experiment: Cytotoxicity against human T24 cells assessed as growth inhibition after 5 days by MTT assay. The conditions noted are these: T-24, 120 h. The data set is classed as functional. A digest of the protocol: as §1
The next data set has as its system MDA-MB-231. As to the kind of experiment: Cytotoxicity against human MDA-MB-231 cells assessed as growth inhibition after 5 days by MTT assay. The data set is classed as functional. The conditions noted are these: MDA-MB-231, 120 h. A digest of the protocol: as §1
The next data set concerns THP-1. As to the kind of experiment: Cytotoxicity against human THP1 cells assessed as growth inhibition after 5 days by MTT assay. It counts as functional. The conditions noted are these: THP-1, 120 h. A digest of the protocol:
as §1

For data set [3], the target named is T1, Dual specificity protein kinase CLK1. As to the kind of experiment: Inhibition of recombinant human GST-tagged Clk1 expressed in Escherichia coli at 1 uM using RS repeat substrate peptide after 15 mins in presence of [gamma-32]-ATP.
Target sequence in this assay (P49759 whole entry, looked up): as above
The target in data set [4] is Dual specificity protein kinase CLK2 (Mus musculus) (UniProt O35491). Nature of the data set: Inhibition of recombinant GST-tagged mouse CLK2 using GRSRSRSRSRSR as substrate at 1 uM after 30 mins in presence of [gamma-32P]-ATP by scintillation counting method.
Chain of Dual specificity protein kinase CLK2 (Mus musculus) (O35491 whole entry, looked up): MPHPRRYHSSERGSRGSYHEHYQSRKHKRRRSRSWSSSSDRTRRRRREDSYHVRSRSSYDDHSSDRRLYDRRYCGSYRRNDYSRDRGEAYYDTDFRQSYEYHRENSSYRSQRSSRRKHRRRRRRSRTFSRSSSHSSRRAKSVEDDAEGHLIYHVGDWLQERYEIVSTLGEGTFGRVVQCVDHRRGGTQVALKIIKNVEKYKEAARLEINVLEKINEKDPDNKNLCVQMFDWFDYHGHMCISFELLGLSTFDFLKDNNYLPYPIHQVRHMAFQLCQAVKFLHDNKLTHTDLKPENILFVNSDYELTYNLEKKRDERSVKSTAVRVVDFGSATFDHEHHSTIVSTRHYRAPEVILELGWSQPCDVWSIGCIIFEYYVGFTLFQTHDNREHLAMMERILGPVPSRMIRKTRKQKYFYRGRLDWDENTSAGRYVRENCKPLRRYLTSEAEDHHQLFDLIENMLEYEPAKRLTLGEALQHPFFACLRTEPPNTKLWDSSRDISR
Data set [5] has as its target Myosin light chain kinase 2, skeletal/cardiac muscle (Homo sapiens) (UniProt Q9H1R3). As to the kind of experiment: Inhibition of MLCK2 (unknown origin) at 1 uM after 15 mins. A digest of the protocol:
(§2)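 Tested in a commercial kinase profiling panel at an ATP concentration of 100 μM. Data are the mean of duplicates that differed by less than 7%.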

Data set [6] has as its target Dual specificity protein kinase CLK4 (Mus musculus) (UniProt O35493). Nature of the data set: Inhibition of recombinant GST-tagged mouse CLK4 using GRSRSRSRSRSR as substrate at 1 uM after 30 mins in presence of [gamma-32P]-ATP by scintillation counting method.
For data set [7], the target named is Dual specificity tyrosine-phosphorylation-regulated kinase 3 (Homo sapiens) (UniProt O43781). As to the kind of experiment: Inhibition of DYRK3 (unknown origin) using KKISGRLSPIMTEQ-NH2 as substrate at 1 uM after 15 mins in presence of [gamma-32P]-ATP.
Chain of Dual specificity tyrosine-phosphorylation-regulated kinase 3 (Homo sapiens) (O43781 whole entry): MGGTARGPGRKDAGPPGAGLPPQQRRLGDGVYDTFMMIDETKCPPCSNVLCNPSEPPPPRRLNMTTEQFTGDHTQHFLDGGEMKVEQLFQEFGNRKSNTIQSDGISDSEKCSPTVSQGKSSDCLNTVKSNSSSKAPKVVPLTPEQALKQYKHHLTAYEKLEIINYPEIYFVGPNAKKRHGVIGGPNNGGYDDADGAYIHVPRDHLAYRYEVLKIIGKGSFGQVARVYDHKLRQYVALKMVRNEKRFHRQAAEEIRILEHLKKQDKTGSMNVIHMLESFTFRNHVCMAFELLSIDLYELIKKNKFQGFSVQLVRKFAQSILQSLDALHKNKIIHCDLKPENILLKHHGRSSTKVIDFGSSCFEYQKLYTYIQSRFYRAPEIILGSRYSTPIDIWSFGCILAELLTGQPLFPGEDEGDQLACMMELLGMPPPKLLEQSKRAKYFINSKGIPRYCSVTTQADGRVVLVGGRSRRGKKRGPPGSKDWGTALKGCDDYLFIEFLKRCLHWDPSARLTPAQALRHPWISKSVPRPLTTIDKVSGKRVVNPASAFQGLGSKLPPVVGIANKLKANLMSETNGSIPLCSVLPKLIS
The target in data set [8] is SRSF protein kinase 2 (Homo sapiens) (UniProt P78362). As to the kind of experiment: Inhibition of SRPK2 (unknown origin) at 1 uM. A digest of the protocol:
as §2

Data set [9] deals with Serine/threonine-protein kinase haspin (Homo sapiens) (UniProt Q8TF76). As to the kind of experiment: Inhibition of MBP-Haspin (unknown origin) at 1 uM after 10 mins by TR-FRET assay. The method, boiled down: as §2
Chain of Serine/threonine-protein kinase haspin (Homo sapiens) (Q8TF76 whole entry): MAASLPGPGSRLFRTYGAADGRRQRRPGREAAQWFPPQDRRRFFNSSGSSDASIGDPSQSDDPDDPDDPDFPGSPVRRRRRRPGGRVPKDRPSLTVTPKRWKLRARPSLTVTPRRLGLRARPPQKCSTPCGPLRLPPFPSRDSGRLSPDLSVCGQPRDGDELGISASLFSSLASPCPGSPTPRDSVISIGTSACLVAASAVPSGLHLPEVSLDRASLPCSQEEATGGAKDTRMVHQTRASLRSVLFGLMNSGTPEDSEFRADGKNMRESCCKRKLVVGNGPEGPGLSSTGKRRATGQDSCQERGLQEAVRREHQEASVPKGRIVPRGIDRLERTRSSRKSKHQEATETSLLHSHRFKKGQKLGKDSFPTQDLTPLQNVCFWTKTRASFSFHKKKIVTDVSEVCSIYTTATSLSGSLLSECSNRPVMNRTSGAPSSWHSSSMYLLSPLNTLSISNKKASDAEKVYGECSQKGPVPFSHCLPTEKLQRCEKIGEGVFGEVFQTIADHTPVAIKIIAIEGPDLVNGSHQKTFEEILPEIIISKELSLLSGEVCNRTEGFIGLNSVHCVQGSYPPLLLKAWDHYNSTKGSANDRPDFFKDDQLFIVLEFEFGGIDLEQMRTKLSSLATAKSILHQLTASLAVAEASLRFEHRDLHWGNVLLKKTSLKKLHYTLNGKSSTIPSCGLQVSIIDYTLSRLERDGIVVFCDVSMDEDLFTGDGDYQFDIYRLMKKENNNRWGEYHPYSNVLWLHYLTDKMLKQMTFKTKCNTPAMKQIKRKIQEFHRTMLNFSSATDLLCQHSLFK
The target of data set [10] is T2, Dual specificity tyrosine-phosphorylation-regulated kinase 1A (Homo sapiens, UniProt Q13627). Nature of the data set: Inhibition of N-terminal His6-tagged recombinant human Dyrk1A expressed in Escherichia coli BL21 (DE3) using KKISGRLSPIMTEQ-NH2 as substrate at 1 uM after 15 mins in presence of [gamma-32]-ATP. The conditions noted are these: 0.25 h.
In data set [11] the target is SRSF protein kinase 1 (Homo sapiens) (UniProt Q96SB4). Nature of the data set: Inhibition of SRPK1 (unknown origin) at 1 uM. The method, boiled down:
as §2

For data set [12], the target named is Serine/threonine-protein kinase 17A (Homo sapiens) (UniProt Q9UEE5). As to the kind of experiment: Inhibition of STK17A (unknown origin) at 1 uM after 15 mins. The method, boiled down: as §2
The target in data set [13] is Dual specificity protein kinase CLK3 (Mus musculus) (UniProt O35492). As to the kind of experiment: Inhibition of recombinant GST-tagged mouse CLK3 using GRSRSRSRSRSR as substrate at 1 uM after 30 mins in presence of [gamma-32P]-ATP by scintillation counting method.
Chain of Dual specificity protein kinase CLK3 (Mus musculus) (O35492 whole entry): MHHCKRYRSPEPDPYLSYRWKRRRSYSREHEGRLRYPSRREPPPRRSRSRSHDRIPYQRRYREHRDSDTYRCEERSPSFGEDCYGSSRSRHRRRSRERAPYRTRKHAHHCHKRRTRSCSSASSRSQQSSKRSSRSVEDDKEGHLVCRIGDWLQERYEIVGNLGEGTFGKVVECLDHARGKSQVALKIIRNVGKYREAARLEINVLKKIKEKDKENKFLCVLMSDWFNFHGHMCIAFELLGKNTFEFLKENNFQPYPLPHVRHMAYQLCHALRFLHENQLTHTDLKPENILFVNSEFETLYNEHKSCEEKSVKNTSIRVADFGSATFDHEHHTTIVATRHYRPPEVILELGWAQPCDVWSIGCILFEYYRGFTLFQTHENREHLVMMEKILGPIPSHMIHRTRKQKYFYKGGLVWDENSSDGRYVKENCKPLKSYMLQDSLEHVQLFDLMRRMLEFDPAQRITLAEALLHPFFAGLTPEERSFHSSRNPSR
Data set [14] concerns the target T2, Dual specificity tyrosine-phosphorylation-regulated kinase 1A. As to the kind of experiment: Inhibition of N-terminal His6-tagged recombinant human Dyrk1A expressed in Escherichia coli BL21 (DE3) using KKISGRLSPIMTEQ-NH2 as substrate after 15 mins in presence of [gamma-32]-ATP.
The nature of data set [15]: Cytotoxicity against HEK293 cells assessed as growth inhibition. It counts as cell-based. The conditions noted are these: human. A digest of the protocol:
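Cytotoxicity was tested in proliferating HEK293 cells with GI50 as the read-out. Data are the mean of at least two independent experiments.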

For data set [16], the target named is Dual specificity tyrosine-phosphorylation-regulated kinase 1B (Homo sapiens, UniProt Q9Y463). As to the kind of experiment: Inhibition of full length recombinant GST-tagged human DYRK1B expressed in baculovirus using KKISGRLSPIMTEQ-NH2 as substrate at 1 uM after 15 mins.
Data set [17] deals with Dual specificity tyrosine-phosphorylation-regulated kinase 4 (Homo sapiens) (UniProt Q9NR20). Nature of the data set: Inhibition of DYRK4 (unknown origin) using KKISGRLSPIMTEQ-NH2 as substrate at 1 uM after 15 mins in presence of [gamma-32P]-ATP.
Chain of Dual specificity tyrosine-phosphorylation-regulated kinase 4 (Homo sapiens) (Q9NR20 whole entry): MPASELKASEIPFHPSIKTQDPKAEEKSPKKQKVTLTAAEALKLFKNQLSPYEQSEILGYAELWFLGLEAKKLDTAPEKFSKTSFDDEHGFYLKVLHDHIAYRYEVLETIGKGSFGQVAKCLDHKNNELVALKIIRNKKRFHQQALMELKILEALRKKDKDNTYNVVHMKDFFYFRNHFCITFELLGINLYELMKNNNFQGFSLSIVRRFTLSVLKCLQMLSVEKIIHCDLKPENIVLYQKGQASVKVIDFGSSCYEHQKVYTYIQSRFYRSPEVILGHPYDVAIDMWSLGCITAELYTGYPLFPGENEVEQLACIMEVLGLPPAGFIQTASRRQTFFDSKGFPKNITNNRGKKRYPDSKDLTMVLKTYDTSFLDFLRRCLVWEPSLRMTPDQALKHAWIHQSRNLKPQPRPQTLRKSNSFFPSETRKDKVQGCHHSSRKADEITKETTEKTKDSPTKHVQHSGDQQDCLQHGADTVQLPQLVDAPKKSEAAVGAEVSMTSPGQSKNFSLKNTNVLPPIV
A further data set concerns PBL. As to the kind of experiment: Cytotoxicity against human PBL after 2 days by MTT assay. The data set is classed as cell-based. The conditions noted are these: 48 h. The method, boiled down:
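Cells plated at 30 000 per well with test compounds or DMSO control for 2 days, then MTT read-out. LC50 reported as the mean of at least two independent experiments.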

In a further data set the test system is HepG2. As to the kind of experiment: Cytotoxicity against human HepG2 cells assessed as growth inhibition after 5 days by MTT assay. The data set is classed as functional. The conditions noted are these: HepG2, 120 h. The method, boiled down: as §1

The source made the active and inactive calls. No cut-off for these calls is given here.

Chain of Myosin light chain kinase 2, skeletal/cardiac muscle (Homo sapiens) (Q9H1R3 whole entry): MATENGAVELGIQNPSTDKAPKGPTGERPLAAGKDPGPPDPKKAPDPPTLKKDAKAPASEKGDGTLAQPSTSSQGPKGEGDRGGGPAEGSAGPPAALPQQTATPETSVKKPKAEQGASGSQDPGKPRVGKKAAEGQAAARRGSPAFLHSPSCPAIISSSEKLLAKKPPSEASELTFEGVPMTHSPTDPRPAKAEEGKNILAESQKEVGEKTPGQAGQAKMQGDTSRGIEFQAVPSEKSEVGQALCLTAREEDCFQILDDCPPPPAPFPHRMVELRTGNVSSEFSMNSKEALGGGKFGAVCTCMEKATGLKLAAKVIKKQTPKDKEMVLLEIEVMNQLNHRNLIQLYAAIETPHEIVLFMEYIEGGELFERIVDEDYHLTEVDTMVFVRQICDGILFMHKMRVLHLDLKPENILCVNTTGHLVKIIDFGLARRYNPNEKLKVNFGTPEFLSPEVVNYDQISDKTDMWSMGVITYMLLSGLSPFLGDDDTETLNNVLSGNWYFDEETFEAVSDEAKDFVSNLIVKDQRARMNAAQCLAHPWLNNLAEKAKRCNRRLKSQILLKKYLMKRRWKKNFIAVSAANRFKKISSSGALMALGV
Chain of SRSF protein kinase 2 (Homo sapiens) (P78362 whole entry, looked up): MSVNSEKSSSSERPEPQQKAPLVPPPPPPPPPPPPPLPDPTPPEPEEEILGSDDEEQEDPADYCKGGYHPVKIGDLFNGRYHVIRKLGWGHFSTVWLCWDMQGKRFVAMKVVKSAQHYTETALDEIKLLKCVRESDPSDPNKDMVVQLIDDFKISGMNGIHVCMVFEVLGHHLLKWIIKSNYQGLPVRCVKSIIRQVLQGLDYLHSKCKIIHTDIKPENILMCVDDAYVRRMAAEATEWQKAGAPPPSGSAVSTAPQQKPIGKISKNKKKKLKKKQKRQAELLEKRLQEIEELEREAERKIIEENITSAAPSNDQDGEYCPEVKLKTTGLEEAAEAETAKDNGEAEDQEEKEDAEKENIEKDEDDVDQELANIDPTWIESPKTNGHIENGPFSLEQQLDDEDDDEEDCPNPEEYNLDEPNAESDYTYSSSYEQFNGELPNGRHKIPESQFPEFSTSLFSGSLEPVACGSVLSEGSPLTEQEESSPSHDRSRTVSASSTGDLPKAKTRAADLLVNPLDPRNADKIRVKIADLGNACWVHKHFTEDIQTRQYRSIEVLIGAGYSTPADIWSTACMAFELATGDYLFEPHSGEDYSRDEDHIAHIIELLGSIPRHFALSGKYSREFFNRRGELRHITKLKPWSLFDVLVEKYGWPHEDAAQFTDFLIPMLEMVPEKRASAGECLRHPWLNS

Broadly, the inhibition is the drop in the measured response relative to a control, in per cent. On to `COc1ccc2sc(C(=O)NCCn3ccnc3)cc2c1`, for which the inhibition in data set [1] worked out at 0%. Same read-out and setting: the value for `COc1ccc2sc(C(=O)NCc3ccco3)cc2c1` was 33.4%. `COc1ccc2sc(C(=O)N(C)CCn3ccnc3)cc2c1`: the inhibition in data set [1] came to 9.4%. Take `COc1ccc2sc(C(=O)NCCN)cc2c1`: the inhibition in [1] was 7.7%.

Consider `COc1ccc2sc(C(=O)Nc3ccccc3)cc2c1`, for which the inhibition in data set [1] was 0.54%. Same read-out and setting: the value for `C=CCNC(=O)c1cc2cc(OC)ccc2s1` was 37%; that for `COC(=O)CNC(=O)c1cc2cc(OC)ccc2s1` was 0%.

For `COc1ccc2sc(C(=O)NC3CC3)cc2c1`, the inhibition in [1] was 25%. Same read-out and setting: the value for `COc1ccc2sc(C(=O)NCC(=O)O)cc2c1` was 0.5%; that for `COc1ccc2sc(C(=O)NCc3ncc[nH]3)cc2c1` was 0%.

Regarding `COc1ccc2sc(C(=O)Nc3nccs3)cc2c1`, in data set [1], the inhibition was determined as 28.2%.

As to `COc1ccc2sc(C(=O)N3CCN(C)CC3)cc2c1`, the inhibition in data set [1] was 0%. For orientation: IC50 means the concentration at which inhibition is half-maximal. As usually defined, the GI50 is the concentration giving 50% growth inhibition. As to `COc1ccc2sc(C(=O)N(C)Cc3cccnc3)cc2c1`, in [2], the IC50 turned out to be 0.0816 µM. For the same compound, the GI50 in the data set with T47D came out at 25.4 µM; in the data set with T-24 it was 12.5 µM; with MDA-MB-231, 25.7 µM. Besides, in [1], the inhibition came out at 51%. Take `COc1cccc(CN(C)C(=O)c2cc3cc(OC)ccc3s2)c1`: the inhibition in [1] stood at 31.6%.

A word on the LC50: it is the concentration that kills 50% of the test population. Low readings indicate greater toxicity, high ones lower toxicity. `COc1ccc2sc(C(=O)N(C)Cc3ccccc3)cc2c1`: the IC50 was 0.045 µM in data set [2] and 0.52 µM in [14]. Besides, the GI50 in the data set with THP-1 was above 30 µM; with T47D, 28.8 µM; with T-24 it was 2.7 µM; in data set [15], above 30 µM; in the data set on MDA-MB-231, 24.2 µM; in the data set with HepG2, 3.7 µM. The inhibition in [3] turned out to be 81%; in [4], 73%; in data set [6], 101%; in data set [8], 10%; in [9], 12%; in data set [11], 4%. The inhibition in data set [12] came out at 23%; in data set [13], 44%; in [16], 58%; in [1], 70.6%. The inhibition result in [5], in data set [7] and in data set [17] was “inactive” in each case. Further, in data set [10], the inhibition at 1 µM amounted to 54%. The compound also came in with an LC50 with PBL above 30 µM. On to `COc1ccc2sc(C(=O)N3CCOCC3)cc2c1`, for which the inhibition in data set [1] came to 0%.

In the case of `COc1ccc2sc(C(=O)NCc3ccccc3)cc2c1`, in [2], the IC50 was determined as 0.084 µM. The inhibition in data set [1] was 59.4%. Take `COc1ccc2sc(C(=O)N(C)Cc3cccc(C)c3)cc2c1`: the inhibition in [1] is 25.9%.

Turning to `CCOC(=O)[C@H](C)NC(=O)c1cc2cc(OC)ccc2s1`, the inhibition in [1] was determined as 0%. As to `COc1ccc2sc(C(=O)NCC(F)(F)F)cc2c1`, the inhibition in data set [1] was determined as 39.8%.

As to `COC(=O)[C@@H](NC(=O)c1cc2cc(OC)ccc2s1)C(C)C`, the inhibition in data set [1] came to 18.8%. The same measure, in the same setting: with `COc1ccc2sc(C(=O)N[C@@H](C)C(=O)O)cc2c1` the figure was 0%; with `COc1ccc2sc(C(=O)NCc3ccccn3)cc2c1`, 0%. For `COc1ccc2sc(C(=O)NCCc3ccccc3)cc2c1`, the IC50 in data set [2] came out at 0.107 µM. Further, the inhibition in data set [1] was determined as 50.7%. Take `COc1ccc2sc(C(=O)NCCO)cc2c1`: the inhibition in data set [1] was 0%. Still for that read-out and setting: the value for `COc1ccc2sc(C(=O)NCc3ccccc3F)cc2c1` was 23.2%; that for `COc1ccc2sc(C(=O)N(C)CCc3ccccc3)cc2c1` was 32.9%. Same read-out and setting: with `COc1ccc2sc(C(=O)N(C)Cc3ccc(F)cc3)cc2c1` the figure was 28.7%. Still for that read-out and setting: with `COc1ccc2sc(C(=O)N(C)Cc3ccccc3F)cc2c1` the figure was 43.2%. As to `COc1ccc2sc(C(=O)N(C)Cc3ccccn3)cc2c1`, in data set [1], the inhibition was 34.6%. For the compound `COc1ccc2sc(C(=O)N[C@H](C)C(C)(C)C)cc2c1`, in [1], the inhibition was 6%. Same read-out and setting: the value for `COc1ccc2sc(C(=O)N3CCCCC3)cc2c1` was 0%. The same measure, in the same setting: with `COc1cccc(CNC(=O)c2cc3cc(OC)ccc3s2)c1` the figure was 13.4%; with `COc1ccc2sc(C(=O)N[C@H](C(=O)O)C(C)C)cc2c1`, 0%. Still for that read-out and setting: with `COc1ccc2sc(C(=O)NCc3ccc(F)cc3)cc2c1` the figure was 23.5%; with `COc1ccc2sc(C(=O)NCc3cccnc3)cc2c1`, 28.9%.
